According to ChEMBL document CHEMBL3227997, “Nucleosides. 110. Synthesis and antiherpes virus activity of some 2'-fluoro-2'-deoxyarabinofuranosylpyrimidine nucleosides” (J Med Chem, 1979):
In brackets after ≈: the same amount, converted by molar mass.

Columns and labels:
Human alphaherpesvirus 1 [1] = test: Antiviral activity against HSV1 2931 infected in African green monkey Vero cells assessed as inhibition of virus replication at 100 ug/ml after 24 hrs relative to control; format: functional; details: Human alphaherpesvirus 1, 2931, Vero
How it was run: (§1)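 Vero monolayers infected with HSV-1 strain 2931 at about 1 PFU/cell, adsorbed 2 h, then overlaid with maintenance medium containing drug. Supernatants harvested 24 h later and titered on Vero monolayers.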

Human alphaherpesvirus 1 [2] = test: Antiviral activity against HSV1 2931 infected in African green monkey Vero cells assessed as inhibition of virus replication at 10 ug/ml after 24 hrs relative to control; format: functional; details: Human alphaherpesvirus 1, 2931, Vero; how it was run: as §1
[3] = Cytotoxicity against mouse P815 cells assessed as growth inhibition after 96 hrs; format: cell-based; details: read-out: ID50
How it was run: (§2)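 Mouse leukemic lines grown in McCoy's medium with 15% fetal calf serum, starting at 40 000–60 000 cells/mL. Nucleoside added from a 50-fold concentrate; triplicate loosely capped tubes held at 37 °C in 5% CO2 for 96 h, controls reaching ~10^6 cells/mL. Cells counted electronically; percent growth inhibition calculated and the concentration for 50% inhibition reported.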

Human alphaherpesvirus 1 [4] = test: Antiviral activity against HSV1 2931 infected in African green monkey Vero cells assessed as inhibition of virus replication at 1 ug/ml after 24 hrs relative to control; format: functional; details: Human alphaherpesvirus 1, 2931, Vero; how it was run: as §1
[5] = Cytotoxicity against mouse L5178Y cells assessed as growth inhibition after 96 hrs; format: cell-based; details: read-out: ID50; how it was run: as §2
Human alphaherpesvirus 1 [6] = test: Antiviral activity against HSV1 2931 infected in African green monkey Vero cells assessed as inhibition of virus replication at 0.1 ug/ml after 24 hrs relative to control; format: functional; details: Human alphaherpesvirus 1, 2931, Vero; how it was run: as §1
Human alphaherpesvirus 1 [7] = test: Antiviral activity against HSV1 2931 infected in African green monkey Vero cells assessed as inhibition of virus replication at 0.01 ug/ml after 24 hrs relative to control; format: functional; details: Human alphaherpesvirus 1, 2931, Vero; how it was run: as §1
Human alphaherpesvirus 1 [8] = test: Potency index, ratio of compound activity to vidarabine activity against HSV1 2931; format: functional

Structure (SMILES) | inhibition at 100 µg/mL (Human alphaherpesvirus 1 [1]) | inhibition at 10 µg/mL (Human alphaherpesvirus 1 [2]) | GI50 at 96 h [3] | inhibition at 1 µg/mL (Human alphaherpesvirus 1 [4]) | GI50 at 96 h [5] | inhibition at 0.1 µg/mL (Human alphaherpesvirus 1 [6]) | inhibition at 0.01 µg/mL (Human alphaherpesvirus 1 [7]) | Ratio (Human alphaherpesvirus 1 [8])
Cc1cn([C@@H]2O[C@H](CO)[C@@H](O)[C@@H]2O)c(=O)[nH]c1=O | 100% | 100% | 13 µg/mL (≈ 50.3 µM) | > 90% | > 100 µg/mL | < 90% | < 90% | 
Nc1nc(=O)n([C@@H]2O[C@H](CO)[C@@H](O)[C@@H]2F)cc1Br |  | 100% | > 10 µg/mL | > 99% | 10 µg/mL (≈ 30.9 µM) | > 90% | < 90% | 
Nc1ccn([C@@H]2O[C@H](CO)[C@@H](O)[C@@H]2F)c(=O)n1 | > 100% | > 99.9% | 0.05 µg/mL (≈ 0.204 µM) | > 90% | 0.05 µg/mL (≈ 0.204 µM) | > 90% | < 90% | 
Nc1nc(=O)n([C@@H]2O[C@H](CO)[C@@H](O)[C@@H]2F)cc1F |  | > 99.9% | 0.4 µg/mL (≈ 1.52 µM) | > 99% | 0.5 µg/mL (≈ 1.9 µM) | > 90% | < 90% | 
Nc1nc(=O)n([C@@H]2O[C@H](CO)[C@@H](O)[C@@H]2F)cc1Cl |  | > 99.9% | 1 µg/mL (≈ 3.58 µM) | < 90% | 1.4 µg/mL (≈ 5.01 µM) | < 90% | < 90% | 
Cl.Nc1nc(=O)n([C@@H]2O[C@H](CO)[C@@H](O)[C@@H]2F)cc1I | 100% | 100% | 14 µg/mL | > 100% | 48 µg/mL | > 99% | > 90% | 1000
O=c1ccn([C@@H]2O[C@H](CO)[C@@H](O)[C@@H]2F)c(=O)[nH]1 |  | > 99% | > 10 µg/mL | > 99% | > 10 µg/mL | < 90% | < 90% | 
O=c1[nH]c(=O)n([C@@H]2O[C@H](CO)[C@@H](O)[C@@H]2F)cc1F |  | 100% | 0.7 µg/mL (≈ 2.65 µM) | > 100% | 1 µg/mL (≈ 3.79 µM) | > 99% | < 90% | 
O=c1[nH]c(=O)n([C@@H]2O[C@H](CO)[C@@H](O)[C@@H]2F)cc1Cl |  | > 100% | 3.4 µg/mL (≈ 12.1 µM) | < 90% | 1.4 µg/mL (≈ 4.99 µM) | < 90% | < 90% | 
O=c1[nH]c(=O)n([C@@H]2O[C@H](CO)[C@@H](O)[C@@H]2F)cc1Br |  | > 100% | 1.6 µg/mL (≈ 4.92 µM) | > 99% | 0.9 µg/mL (≈ 2.77 µM) | < 90% | < 90% | 
Nc1nc(=O)n([C@@H]2O[C@H](CO)[C@@H](O)[C@@H]2O)cc1I |  | > 100% | 0.08 µg/mL (≈ 0.217 µM) | > 90% | 0.2 µg/mL (≈ 0.542 µM) | < 90% | < 90% | 
O=c1[nH]c(=O)n([C@@H]2O[C@H](CO)[C@@H](O)[C@@H]2O)cc1I | > 100% | > 90% | 16 µg/mL (≈ 43.2 µM) | < 90% | 30 µg/mL (≈ 81.1 µM) | < 90% | < 90% | 
Cc1cn([C@@H]2O[C@H](CO)[C@@H](O)[C@@H]2F)c(=O)[nH]c1=O [5-METHYL-2'-FLUOROARAURACIL] |  | 100% | 1.9 µg/mL (≈ 7.3 µM) | > 99.9% | 1.6 µg/mL (≈ 6.15 µM) | > 90% | < 90% | 
Nc1ccn([C@@H]2O[C@H](CO)[C@@H](O)[C@@H]2O)c(=O)n1 [CYTARABINE] | > 100% | > 100% | 0.02 µg/mL (≈ 0.0822 µM) | > 90% | 0.02 µg/mL (≈ 0.0822 µM) | < 90% | < 90% | 
O=c1[nH]c(=O)n([C@@H]2O[C@H](CO)[C@@H](O)[C@@H]2F)cc1I [FIALURIDINE] |  | > 100% | 0.8 µg/mL (≈ 2.15 µM) | > 99.9% | 0.9 µg/mL (≈ 2.42 µM) | > 90% | < 90% | 
Nc1nc(=O)n([C@H]2C[C@H](O)[C@@H](CO)O2)cc1I [IBACITABINE] |  | > 99.9% | > 100 µg/mL | > 90% | > 100 µg/mL | < 90% | < 90% | 
O=c1[nH]c(=O)n([C@H]2C[C@H](O)[C@@H](CO)O2)cc1I [IDOXURIDINE] | 100% | > 90% | 0.9 µg/mL (≈ 2.54 µM) | < 90% | 4.2 µg/mL (≈ 11.9 µM) | < 90% | < 90% | 
